Measurements pooled from the literature.
Each line is one published result; the experiments were not run side by side.
Action: inhibitor
CYP1A2: Cytochrome P450 1A2 (CYP1A2, Homo sapiens, UniProt P05177)
SLCO1B1: Solute carrier organic anion transporter family member 1B1 (SLCO1B1, Homo sapiens, UniProt Q9Y6L6)

Structure (SMILES)	target	test	test system	setting	measurement	result
O=C(CCCCCCC(=O)Nc1ccccc1)NO	CYP1A2	enzyme activity, fluorescence	–	–	IC50	7.28 µM
CC(C)(O)[C@@H]1CC[C@](C)([C@H]2[C@@H](O)C[C@@]3(C)[C@@H]4C[C@H](O[C@@H]5O[C@H](CO)[C@@H](O)[C@H](O)[C@H]5O)[C@H]5C(C)(C)[C@@H](O[C@@H]6OC[C@@H](O)[C@H](O)[C@H]6O)CC[C@@]56C[C@@]46CC[C@]23C)O1	CYP1A2	enzyme activity	human, liver microsomes	–	IC50	> 200 µM
CSc1ccccc1C(=O)NCCn1cc(C(=O)NCc2cccc(C)n2)c(=O)c2cc3c(cc21)OCO3	CYP1A2	enzyme activity	human, liver microsomes	20 min, without NADPH, with preincubation	IC50	> 100 µM
CC[C@H](C)[C@@H]([C@@H](CC(=O)N1CCC[C@H]1[C@H](OC)[C@@H](C)C(=O)N[C@@H](Cc1ccccc1)C(=O)NCCCO)OC)N(C)C(=O)[C@@H](NC(=O)[C@H](C(C)C)N(C)C)C(C)C	Cytochrome P450 3A4 (CYP3A4, Homo sapiens, UniProt P08684)	enzyme activity	–	–	Ki	21.8 µM
O=C(O)COc1cccc(-c2nc(Nc3ccc4[nH]ncc4c3)c3ccccc3n2)c1	SLCO1B1	transporter uptake, radiometric	–	–	IC50	0.39 µM
CSc1ccccc1C(=O)NCCn1cc(C(=O)NCc2cccc(C)n2)c(=O)c2cc3c(cc21)OC(F)(F)O3	CYP1A2	enzyme activity	human, liver microsomes	20 min, without NADPH, with preincubation	IC50	> 100 µM
NC/C(=C\F)COc1cccc(Cn2c(=S)[nH]c(=O)c3[nH]cnc32)c1	SLCO1B1	transporter uptake	–	30 µM	inhibition	< 50%
CC(=O)O[C@H]1[C@H](O[C@H]2CC[C@]34C[C@]35CC[C@]3(C)[C@@H]([C@@]6(C)CC[C@@H](C(C)(C)O)O6)[C@@H](O)C[C@@]3(C)[C@@H]5C[C@H](O[C@@H]3O[C@H](CO)[C@@H](O)[C@H](O)[C@H]3O)[C@H]4C2(C)C)OC[C@@H](OC(C)=O)[C@@H]1O	CYP1A2	enzyme activity	human, liver microsomes	–	IC50	> 200 µM
